# In ChEMBL document CHEMBL3425484, “Novel N-benzenesulfonyl sophocarpinol derivatives as coxsackie B virus inhibitors” (ACS Med Chem Lett, 2015):
# What was measured:
# [1] = Cytotoxicity against african green monkey Vero cells assessed as inhibition of cell growth after 24 hrs by CPE assay; assay type: cell-based; settings: chlorocebus sabaeus, read-out: TC50
# [2] = tested on: Coxsackievirus; assay: Antiviral activity against Coxsackievirus B3 infected in african green monkey Vero cells assessed as reduction in viral-induced cytopathic effect; assay type: functional, organism-based
# Outline: (§1)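 Vero (African green monkey kidney) cells were infected with the CVB subtype and scored by viral cytopathogenic effect (CPE) reduction, with ribavirin as the positive control. IC50 is the concentration that inhibits CVB growth by 50%.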
# [3] = Selectivity index, ratio of TC50 for african green monkey Vero cells to IC50 for Coxsackievirus B3 infected in african green monkey Vero cells; assay type: toxicity, cell-based; settings: read-out: Selectivity Index
# Outline: (§2)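 SI is calculated as TC50 (50% inhibition of Vero cell growth) divided by IC50 (50% inhibition of the respective CVB subtype's growth, from the CPE assay in Vero cells, ribavirin as positive control).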
# [4] = tested on: Coxsackievirus; assay: Antiviral activity against Coxsackievirus B1 infected in african green monkey Vero cells assessed as reduction in viral-induced cytopathic effect; assay type: functional, organism-based; outline: as §1
# [5] = tested on: Coxsackievirus; assay: Antiviral activity against Coxsackievirus B2 infected in african green monkey Vero cells assessed as reduction in viral-induced cytopathic effect; assay type: functional, organism-based; outline: as §1
# [6] = tested on: Coxsackievirus; assay: Antiviral activity against Coxsackievirus B6 infected in african green monkey Vero cells assessed as reduction in viral-induced cytopathic effect; assay type: functional, organism-based; outline: as §1
# [7] = Selectivity index, ratio of TC50 for african green monkey Vero cells to IC50 for Coxsackievirus B1 infected in african green monkey Vero cells; assay type: toxicity, cell-based; settings: read-out: Selectivity Index; outline: as §2
# [8] = Selectivity index, ratio of TC50 for african green monkey Vero cells to IC50 for Coxsackievirus B2 infected in african green monkey Vero cells; assay type: toxicity, cell-based; settings: read-out: Selectivity Index; outline: as §2
# [9] = Selectivity index, ratio of TC50 for african green monkey Vero cells to IC50 for Coxsackievirus B6 infected in african green monkey Vero cells; assay type: toxicity, cell-based; settings: read-out: Selectivity Index; outline: as §2
# [10] = tested on: Coxsackievirus; assay: Antiviral activity against Coxsackievirus B5 infected in african green monkey Vero cells assessed as reduction in viral-induced cytopathic effect; assay type: functional, organism-based; outline: as §1
SMILES,CC50 at 24 h [1],IC50 [2],selectivity ratio [3],further results
COC(=O)CCC[C@@H]1[C@H]2CCCN3CCC[C@@H](CN1S(=O)(=O)c1ccccc1[N+](=O)[O-])[C@@H]23,399 µM,23.9 µM,16.7,
N#Cc1ccccc1S(=O)(=O)N1C[C@@H]2CCCN3CCC[C@@H]([C@H]23)[C@H]1/C=C/CC(=O)O,466 µM,22.7 µM,20.5,
O=[N+]([O-])c1ccc(S(=O)(=O)N2C[C@@H]3CCCN4CCC[C@@H]([C@H]34)[C@H]2/C=C\CCO)cc1,265 µM,17 µM,15.6,
O=C(O)CCC[C@@H]1[C@H]2CCCN3CCC[C@@H](CN1S(=O)(=O)c1ccc(C(F)(F)F)cc1)[C@@H]23,392 µM,75.4 µM,5.2,
COC(=O)C/C=C\[C@@H]1[C@H]2CCCN3CCC[C@@H](CN1S(=O)(=O)c1ccc(C#N)cc1)[C@@H]23,292 µM,8.04 µM,36.3,
O=C(O)C/C=C\[C@@H]1[C@H]2CCCN3CCC[C@@H](CN1S(=O)(=O)c1ccc([N+](=O)[O-])cc1)[C@@H]23,309 µM,49.8 µM,6.2,
COC(=O)C/C=C\[C@@H]1[C@H]2CCCN3CCC[C@@H](CN1S(=O)(=O)c1cccc(C(F)(F)F)c1)[C@@H]23,198 µM,2.24 µM,88.3,
COC(=O)C/C=C\[C@@H]1[C@H]2CCCN3CCC[C@@H](CN1S(=O)(=O)c1ccc([N+](=O)[O-])cc1)[C@@H]23,186 µM,7.02 µM,26.4,
N#Cc1ccc(S(=O)(=O)N2C[C@@H]3CCCN4CCC[C@@H]([C@H]34)[C@H]2/C=C\CC(=O)O)cc1,745 µM,52.4 µM,14.2,
N#Cc1ccccc1S(=O)(=O)N1C[C@@H]2CCCN3CCC[C@@H]([C@H]23)[C@H]1C/C=C/C(=O)O,466 µM,> 155 µM,,
O=[N+]([O-])c1ccccc1S(=O)(=O)N1C[C@@H]2CCCN3CCC[C@@H]([C@H]23)[C@H]1CCCCO,244 µM,35.7 µM,6.8,
N#Cc1cccc(S(=O)(=O)N2C[C@@H]3CCCN4CCC[C@@H]([C@H]34)[C@H]2CCCCO)c1,147 µM,11.3 µM,13,
N#Cc1cccc(S(=O)(=O)N2C[C@@H]3CCCN4CCC[C@@H]([C@H]34)[C@H]2/C=C/CC(=O)O)c1,466 µM,13.1 µM,35.5,
O=S(=O)(c1ccc(C(F)(F)F)cc1)N1C[C@@H]2CCCN3CCC[C@@H]([C@H]23)[C@H]1CCCCO,233 µM,6.55 µM,35.5,
O=C(O)C/C=C\[C@@H]1[C@H]2CCCN3CCC[C@@H](CN1S(=O)(=O)c1ccccc1[N+](=O)[O-])[C@@H]23,595 µM,16.2 µM,36.8,
O=C(O)C/C=C\[C@@H]1[C@H]2CCCN3CCC[C@@H](CN1S(=O)(=O)c1cc(Br)c(Br)s1)[C@@H]23,191 µM,53.1 µM,3.6,
N#Cc1cccc(S(=O)(=O)N2C[C@@H]3CCCN4CCC[C@@H]([C@H]34)[C@H]2/C=C\CCO)c1,148 µM,5.47 µM,27,
COC(=O)C/C=C/[C@@H]1[C@H]2CCCN3CCC[C@@H](CN1S(=O)(=O)c1ccccc1C(F)(F)F)[C@@H]23,38.1 µM,11.9 µM,3.2,
COC(=O)C/C=C/[C@@H]1[C@H]2CCCN3CCC[C@@H](CN1S(=O)(=O)c1cccc(C#N)c1)[C@@H]23,72.4 µM,7.3 µM,9.9,
COC(=O)C/C=C\[C@@H]1[C@H]2CCCN3CCC[C@@H](CN1S(=O)(=O)c1cccc([N+](=O)[O-])c1)[C@@H]23,112 µM,9.24 µM,12.1,
O=S(=O)(c1ccc(C(F)(F)F)cc1)N1C[C@@H]2CCCN3CCC[C@@H]([C@H]23)[C@H]1/C=C\CCO,93.5 µM,4.17 µM,22.4,

SMILES,CC50 at 24 h [1],IC50 [2],selectivity ratio [3],further results
O=S(=O)(c1cccc(C(F)(F)F)c1)N1C[C@@H]2CCCN3CCC[C@@H]([C@H]23)[C@H]1/C=C\CCO,93.5 µM,15 µM,6.2,
O=C(O)C/C=C/[C@@H]1[C@H]2CCCN3CCC[C@@H](CN1S(=O)(=O)c1ccccc1C(F)(F)F)[C@@H]23,393 µM,11.1 µM,35.4,
COC(=O)C/C=C\[C@@H]1[C@H]2CCCN3CCC[C@@H](CN1S(=O)(=O)c1ccc(C(F)(F)F)cc1)[C@@H]23,54.7 µM,8.17 µM,6.7,
COC(=O)CCC[C@@H]1[C@H]2CCCN3CCC[C@@H](CN1S(=O)(=O)c1cccc(C#N)c1)[C@@H]23,288 µM,11.7 µM,24.6,
O=C(O)C/C=C\[C@@H]1[C@H]2CCCN3CCC[C@@H](CN1S(=O)(=O)c1ccc(C(F)(F)F)cc1)[C@@H]23,272 µM,18.6 µM,14.7,
O=C(O)C/C=C/[C@@H]1[C@H]2CCCN3CCC[C@@H](CN1S(=O)(=O)c1ccc(C(F)(F)F)cc1)[C@@H]23,1470 µM,33.7 µM,43.6,
N#Cc1cccc(S(=O)(=O)N2C[C@@H]3CCCN4CCC[C@@H]([C@H]34)[C@H]2CCCC(=O)O)c1,428 µM,82.3 µM,5.2,
O=C(O)C/C=C\[C@@H]1[C@H]2CCCN3CCC[C@@H](CN1S(=O)(=O)c1cccc([N+](=O)[O-])c1)[C@@H]23,445 µM,63.6 µM,7,
O=C(O)CCC[C@@H]1[C@H]2CCCN3CCC[C@@H](CN1S(=O)(=O)c1ccccc1[N+](=O)[O-])[C@@H]23,410 µM,78.9 µM,5.2,
COC(=O)CCC[C@@H]1[C@H]2CCCN3CCC[C@@H](CN1S(=O)(=O)c1cccc([N+](=O)[O-])c1)[C@@H]23,68.9 µM,3.51 µM,19.7,
O=C(O)/C=C/C[C@@H]1[C@H]2CCCN3CCC[C@@H](CN1S(=O)(=O)c1ccccc1C(F)(F)F)[C@@H]23,424 µM,27.2 µM,15.6,
N#Cc1cccc(S(=O)(=O)N2C[C@@H]3CCCN4CCC[C@@H]([C@H]34)[C@H]2/C=C\CC(=O)O)c1,745 µM,17.4 µM,42.7,
COC(=O)C/C=C\[C@@H]1[C@H]2CCCN3CCC[C@@H](CN1S(=O)(=O)c1cc(Br)c(Br)s1)[C@@H]23,21.1 µM,1.19 µM,17.7,
COC(=O)C/C=C\[C@@H]1[C@H]2CCCN3CCC[C@@H](CN1S(=O)(=O)c1ccccc1C#N)[C@@H]23,289 µM,4.21 µM,68.7,
COC(=O)C/C=C\[C@@H]1[C@H]2CCCN3CCC[C@@H](CN1S(=O)(=O)c1ccccc1[N+](=O)[O-])[C@@H]23,481 µM,5.23 µM,92.1,
N#Cc1ccccc1S(=O)(=O)N1C[C@@H]2CCCN3CCC[C@@H]([C@H]23)[C@H]1/C=C\CC(=O)O,430 µM,27.6 µM,15.6,
N#Cc1ccc(S(=O)(=O)N2C[C@@H]3CCCN4CCC[C@@H]([C@H]34)[C@H]2C/C=C/C(=O)O)cc1,> 466 µM,29.9 µM,> 15.7,
COC(=O)CCC[C@@H]1[C@H]2CCCN3CCC[C@@H](CN1S(=O)(=O)c1ccc(C(F)(F)F)cc1)[C@@H]23,73.4 µM,2.54 µM,28.9,
COC(=O)CCC[C@@H]1[C@H]2CCCN3CCC[C@@H](CN1S(=O)(=O)c1cccc(C(F)(F)F)c1)[C@@H]23,193 µM,1.98 µM,92.4,IC50 [4]: 1.28 µM; IC50 [5]: 0.00761 mM; IC50 [6]: 0.44 µM; selectivity ratio [7]: 144; selectivity ratio [8]: 16.7; selectivity ratio [9]: 139
NC(=O)c1ncn([C@@H]2O[C@H](CO)[C@@H](O)[C@H]2O)n1 [RIBAVIRIN],8200 µM,695 µM,,IC50 [4]: 1950 µM; IC50 [5]: 2.1 mM; IC50 [10]: 911 µM; IC50 [6]: 1710 µM
COC(=O)C/C=C/[C@@H]1[C@H]2CCCN3CCC[C@@H](CN1S(=O)(=O)c1ccccc1C#N)[C@@H]23,80.3 µM,8.92 µM,9,
